Measured values taken from ChEMBL document CHEMBL3244043, “Nucleoside 5'-monophosphate analogues. Synthesis of 5'-sulfamino-5'-deoxynucleosides” (J Med Chem, 1978).
Activity calls are given as the source filed them. No cut-off for these calls is given here.

What was measured:
[1] = Stability of the compound in NaOH assessed as cleavage of sulfamino group at 23 degC after 24 hrs; type: physicochemical
Outline: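 Compound exposed to 0.1 M NaOH at 23 °C for 24 h, then examined for any cleavage of the 5'-sulfamino group.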

[2] = Drug degradation in HCl assessed as hydrolysis of 5'-sulfamino group to form amino nucleoside at 23 degC after 24 hrs; type: physicochemical; details: read-out: Drug degradation
Outline: (§1)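 Compound held in 0.1 M HCl at 23 °C for 24 h. Hydrolysis reported as percent cleavage of the 5'-sulfamino group, giving the amino nucleoside, and of the glycosidic bond, giving adenine.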

[3] = Drug degradation in HCl assessed as hydrolysis of glycosidic linkage to form adenine at 23 degC after 24 hrs; type: physicochemical; details: read-out: Drug degradation; outline: as §1
[4] = test system: Human alphaherpesvirus 1; assay: Antiviral activity against Herpes simplex virus type 1 infected in African green monkey CV1 cells assessed as inhibition of viral replication at 10^-4 M; type: functional, organism-based; details: CV-1
[5] = test system: Enterococcus faecalis; assay: Antibacterial activity against Streptococcus faecalis assessed as growth inhibition at 1 x 10^-3 M relative to control; type: functional; details: read-out: GI
[6] = test system: Escherichia coli; assay: Antibacterial activity against Escherichia coli K-12 assessed as growth inhibition at 1 x 10^-3 M relative to control; type: functional; details: read-out: GI
[7] = test system: Escherichia coli; assay: Antibacterial activity against Escherichia coli B assessed as growth inhibition at 1 x 10^-3 M relative to control; type: functional; details: read-out: GI
[8] = test system: L1210; assay: Cytotoxicity against mouse L1210 cells assessed as growth inhibition at 1 x 10^-3 M; type: functional, cell-based
[9] = test system: L1210; assay: Cytotoxicity against mouse L1210 cells assessed as cell growth at 1 x 10^-4 M; type: functional, cell-based
[10] = test system: Human alphaherpesvirus 1; assay: Antiviral activity against Herpes simplex virus type 1 infected in African green monkey CV1 cells assessed as inhibition of viral replication at 1 x 10^-5 M relative to control; type: functional; details: Human alphaherpesvirus 1, CV-1
[11] = test system: Human alphaherpesvirus 1; assay: Antiviral activity against Herpes simplex virus type 1 infected in African green monkey CV1 cells assessed as inhibition of viral replication at 1 x 10^-4 M relative to control; type: functional; details: Human alphaherpesvirus 1, CV-1
[12] = Cytotoxicity against African green monkey CV1 cells assessed as effect on cell growth at 1 x 10^-4 M; type: cell-based; details: chlorocebus aethiops, cv-1, 100 µM

Row | Stability [1] | degraded at 24 h [2] | degraded at 24 h [3] | SMILES | inhibition [4] | inhibition of growth at 1000 µM [5] | inhibition of growth at 1000 µM [6] | inhibition of growth at 1000 µM [7] | growth inhibition (GI) [8] | Activity [9] | inhibition at 10 µM [10] | inhibition at 100 µM [11] | Activity [12]
1 | Stable | 0.75% | 16% | Nc1ncnc2c1ncn2[C@@H]1O[C@H](CNS(=O)(=O)O)[C@@H](O)[C@H]1O | inactive | < 10% | < 10% | < 10% | inactive | inactive |  |  | 
2 | Stable | 2.4% |  | Cc1cn([C@H]2C[C@H](O)[C@@H](CNS(=O)(=O)O)O2)c(=O)[nH]c1=O |  | < 10% | < 10% | < 10% | inactive | inactive | 35% | 70% | Non-toxic
